Data on four molecules can be found in ChEMBL document CHEMBL4340542, “Design, synthesis and biological evaluation of 4-aniline-thieno[2,3-d]pyrimidine derivatives as MNK1 inhibitors against renal cell carcinoma and nasopharyngeal carcinoma” (Bioorg Med Chem, 2019).

The source made the active and inactive calls. No cut-off for these calls is given here.

The target in data set [1] is T1, Mitogen-activated protein kinase; ERK1/ERK2 (Homo sapiens) (UniProt P27361+P28482). In words: Inhibition of ERK1/2 phosphorylation in human SUNE1 cells at 1 uM incubated for 24 hrs by Western blot analysis relative to control. It is filed as cell-based. An outline of the steps:
(§1)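 Cells treated 24 h at 1 µM. The test compound was also given 6 h. Cells harvested, trypsinised and washed twice in cold PBS, then lysed in RIPA buffer on ice and sonicated. Lysate centrifuged cold at 10000 g for 30 min. Supernatant protein quantified, run on SDS-PAGE, transferred to PVDF and probed for ERK1/2, pERK1/2, MNK1, eIF4E and p-eIF4E.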
(In general: In western blotting, separated proteins are transferred to a membrane and probed.)

Data set [2] deals with CAKI-1. The data set is described as follows: Cytotoxicity against human Caki1 cells assessed as decrease in cell viability incubated for 24 hrs by MTT assay. It is filed as functional, cell-based. An outline of the steps:
(§2)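 IC50 from an 8–10 point concentration gradient by MTT assay. Panel covers renal cell carcinoma and nasopharyngeal carcinoma lines. Values are mean ± SD, n = 3.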
Background: Tetrazolium dyes change colour on reduction, which living cells bring about.

The subject of data set [3] is SUNE1. In words: Induction of apoptosis in human SUNE1 cells assessed as viable cells at 5 uM incubated for 24 hrs by Annexin-V/propidium iodide staining based flow cytometric method (reference value: 93.79%). It counts as functional. Particulars: SUNE1, 24 h, read-out: Activity. (In general: Flow cytometry measures light scatter and fluorescence of single cells or particles in a stream.)

The subject of data set [4] is SUNE1. The data set is described as follows: Induction of apoptosis in human SUNE1 cells assessed as necrotic cells at 1 uM incubated for 24 hrs by Annexin-V/propidium iodide staining based flow cytometric method (reference value: 1.07%). It counts as functional.
The subject of data set [5] is SUNE1. The data set is described as follows: Effect on total eIF4E protein expression in human SUNE1 cells incubated for 24 hrs by Western blot analysis relative to control. It counts as ADME, cell-based. Particulars: sune1, 24 h. An outline of the steps:
as §1

Data set [6] has as its system SUNE1. In words: Induction of apoptosis in human SUNE1 cells assessed as early apoptotic cells at 1 uM incubated for 24 hrs by Annexin-V/propidium iodide staining based flow cytometric method (reference value: 1.03%). It is filed as functional.
Data set [7] concerns SUNE1. The data set is described as follows: Induction of apoptosis in human SUNE1 cells incubated for 24 hrs by Annexin-V/propidium iodide staining based flow cytometric method (reference value: 93.79%). It is filed as functional, cell-based.
Data set [8] concerns 786-0. In words: Induction of apoptosis in human 786-O cells incubated for 24 hrs by Annexin-V/propidium iodide staining based flow cytometric method. It counts as functional, cell-based.
In data set [9] the test system is 786-0. The data set is described as follows: Induction of apoptosis in human 786-O cells assessed as late apoptotic cells at 5 uM incubated for 24 hrs by Annexin-V/propidium iodide staining based flow cytometric method (reference value: 3.80%). It counts as functional.
Data set [10] has as its system SUNE1. In words: Induction of apoptosis in human SUNE1 cells assessed as necrotic cells at 5 uM incubated for 24 hrs by Annexin-V/propidium iodide staining based flow cytometric method (reference value: 1.07%). It is filed as functional.
The test system of data set [11] is CNE. The data set is described as follows: Cytotoxicity against human CNE1 cells assessed as decrease in cell viability incubated for 24 hrs by MTT assay. It counts as functional, cell-based. An outline of the steps: as §2
The subject of data set [12] is 786-0. The data set is described as follows: Induction of apoptosis in human 786-O cells assessed as viable cells at 5 uM incubated for 24 hrs by Annexin-V/propidium iodide staining based flow cytometric method (reference value: 93.63%). Particulars: 786-0, 24 h, read-out: Activity. It counts as functional.
The test system of data set [13] is SUNE1. In words: Cytotoxicity against human SUNE1 cells assessed as decrease in cell viability incubated for 24 hrs by MTT assay. It counts as functional, cell-based. An outline of the steps: as §2
For data set [14], the target named is T1, Mitogen-activated protein kinase; ERK1/ERK2 (Homo sapiens). In words: Inhibition of ERK1/2 phosphorylation in human 786-O cells at 1 uM incubated for 24 hrs by Western blot analysis relative to control. It is filed as cell-based. The gist of the method: as §1
Data set [15] deals with T2, MAP kinase-interacting serine/threonine-protein kinase 1 (Homo sapiens, UniProt Q9BUB5). The data set is described as follows: Inhibition of human MNK1 using CREBtide substrate by gamma-[32P]-ATP competitive inhibition assay. The gist of the method:
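Run as the Eurofins KinaseProfiler radiometric assay, competitive with γ-[32P]-ATP. IC50 taken as the mean of independent experiments; the footnote gives two.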
Target sequence in this assay (Q9BUB5 whole entry): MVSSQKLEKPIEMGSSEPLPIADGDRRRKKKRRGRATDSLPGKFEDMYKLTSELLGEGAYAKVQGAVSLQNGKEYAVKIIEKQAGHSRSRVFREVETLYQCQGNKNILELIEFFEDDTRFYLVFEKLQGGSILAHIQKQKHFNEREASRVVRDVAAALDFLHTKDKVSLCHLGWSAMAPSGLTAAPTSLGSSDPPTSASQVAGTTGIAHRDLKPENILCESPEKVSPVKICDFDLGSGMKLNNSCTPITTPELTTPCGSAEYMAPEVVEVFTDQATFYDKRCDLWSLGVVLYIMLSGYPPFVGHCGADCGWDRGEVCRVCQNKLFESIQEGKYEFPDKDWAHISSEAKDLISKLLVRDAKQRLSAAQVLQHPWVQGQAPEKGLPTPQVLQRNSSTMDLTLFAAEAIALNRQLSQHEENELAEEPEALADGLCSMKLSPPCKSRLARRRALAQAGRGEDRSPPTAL

Data set [16] relates to 786-0. In words: Induction of apoptosis in human 786-O cells assessed as necrotic cells at 1 uM incubated for 24 hrs by Annexin-V/propidium iodide staining based flow cytometric method (reference value: 0.83%). It is filed as functional.
Data set [17] has as its system 786-0. In words: Induction of apoptosis in human 786-O cells assessed as late apoptotic cells at 1 uM incubated for 24 hrs by Annexin-V/propidium iodide staining based flow cytometric method (reference value: 3.80%). It is filed as functional.
Data set [18] relates to 786-0. In words: Effect on total ERK1/2 protein expression in human 786-O cells incubated for 24 hrs by Western blot analysis relative to control. It is filed as cell-based. Particulars: 786-0, 24 h. The gist of the method:
as §1

The subject of data set [19] is SUNE1. In words: Induction of apoptosis in human SUNE1 cells assessed as viable cells at 1 uM incubated for 24 hrs by Annexin-V/propidium iodide staining based flow cytometric method (reference value: 93.79%). It is filed as functional. Particulars: SUNE1, 24 h, read-out: Activity.
Data set [20] has as its system 786-0. The data set is described as follows: Cytotoxicity against human 786-O cells assessed as decrease in cell viability incubated for 24 hrs by MTT assay. It is filed as functional, cell-based. An outline of the steps: as §2
In data set [21] the test system is SUNE1. In words: Effect on total MNK1 protein expression in human SUNE1 cells incubated for 24 hrs by Western blot analysis relative to control. It counts as ADME, cell-based. Particulars: sune1, 24 h. The gist of the method: as §1
In data set [22] the test system is 786-0. The data set is described as follows: Induction of apoptosis in human 786-O cells assessed as necrotic cells at 5 uM incubated for 24 hrs by Annexin-V/propidium iodide staining based flow cytometric method (reference value: 0.83%). It is filed as functional.
The subject of data set [23] is 786-0. The data set is described as follows: Effect on total MNK1 protein expression in human 786-O cells incubated for 24 hrs by Western blot analysis relative to control. It is filed as cell-based. Particulars: 786-0, 24 h. The gist of the method: as §1
The species entered for data set [24] is Homo sapiens. The data set is described as follows: Cytotoxicity against human HNE1 cells assessed as decrease in cell viability incubated for 24 hrs by MTT assay. It counts as functional, cell-based. The gist of the method: as §2
Data set [25] concerns SUNE1. In words: Effect on total ERK1/2 protein expression in human SUNE1 cells incubated for 24 hrs by Western blot analysis relative to control. It counts as ADME, cell-based. Particulars: sune1, 24 h. An outline of the steps:
as §1

Data set [26] deals with 786-0. In words: Induction of apoptosis in human 786-O cells assessed as early apoptotic cells at 5 uM incubated for 24 hrs by Annexin-V/propidium iodide staining based flow cytometric method (reference value: 1.74%). It counts as functional.
Data set [27] concerns 786-0. The data set is described as follows: Induction of apoptosis in human 786-O cells assessed as early apoptotic cells at 1 uM incubated for 24 hrs by Annexin-V/propidium iodide staining based flow cytometric method (reference value: 1.74%). It is filed as functional.
Data set [28] concerns SUNE1. The data set is described as follows: Induction of apoptosis in human SUNE1 cells assessed as early apoptotic cells at 5 uM incubated for 24 hrs by Annexin-V/propidium iodide staining based flow cytometric method (reference value: 1.03%). It counts as functional.
Data set [29] deals with SUNE1. The data set is described as follows: Induction of apoptosis in human SUNE1 cells assessed as late apoptotic cells at 5 uM incubated for 24 hrs by Annexin-V/propidium iodide staining based flow cytometric method (reference value: 4.11%). It counts as functional.
The test system of data set [30] is CNE-2. In words: Cytotoxicity against human CNE2 cells assessed as decrease in cell viability incubated for 24 hrs by MTT assay. It is filed as functional, cell-based. The gist of the method: as §2
Data set [31] relates to 786-0. In words: Effect on total eIF4E protein expression in human 786-O cells incubated for 24 hrs by Western blot analysis relative to control. It is filed as cell-based. Particulars: 786-0, 24 h. An outline of the steps:
as §1

Data set [32] concerns the target T2, MAP kinase-interacting serine/threonine-protein kinase 1. The data set is described as follows: Inhibition of MNK1 in human 786-O cells assessed as decrease in eIF4E phosphorylation at 1 uM incubated for 24 hrs by Western blot analysis relative to control. It is filed as cell-based. The gist of the method:
as §1
Target sequence in this assay (Q9BUB5 whole entry, looked up): as the sequence (Q9BUB5 whole entry) above

The subject of data set [33] is SUNE1. The data set is described as follows: Induction of apoptosis in human SUNE1 cells assessed as late apoptotic cells at 1 uM incubated for 24 hrs by Annexin-V/propidium iodide staining based flow cytometric method (reference value: 4.11%). It is filed as functional.
Data set [34] has as its system A498. In words: Cytotoxicity against human A498 cells assessed as decrease in cell viability incubated for 24 hrs by MTT assay. It is filed as functional, cell-based. An outline of the steps:
as §2

The test system of data set [35] is 786-0. The data set is described as follows: Induction of apoptosis in human 786-O cells assessed as viable cells at 1 uM incubated for 24 hrs by Annexin-V/propidium iodide staining based flow cytometric method (reference value: 93.63%). It counts as functional. Particulars: 786-0, 24 h, read-out: Activity.

T1 sequence (P27361 whole entry, looked up): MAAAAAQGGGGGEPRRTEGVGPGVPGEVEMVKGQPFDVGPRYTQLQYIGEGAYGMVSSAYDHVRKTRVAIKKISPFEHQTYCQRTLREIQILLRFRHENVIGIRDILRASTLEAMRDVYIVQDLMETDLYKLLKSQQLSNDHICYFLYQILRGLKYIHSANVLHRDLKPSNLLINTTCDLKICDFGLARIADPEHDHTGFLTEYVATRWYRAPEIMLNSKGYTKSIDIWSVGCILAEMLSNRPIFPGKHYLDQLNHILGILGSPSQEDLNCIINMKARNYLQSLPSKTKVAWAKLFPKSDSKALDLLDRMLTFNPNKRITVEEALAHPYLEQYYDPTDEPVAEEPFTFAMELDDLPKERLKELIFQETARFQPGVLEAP
T1 sequence (P28482 whole entry, looked up): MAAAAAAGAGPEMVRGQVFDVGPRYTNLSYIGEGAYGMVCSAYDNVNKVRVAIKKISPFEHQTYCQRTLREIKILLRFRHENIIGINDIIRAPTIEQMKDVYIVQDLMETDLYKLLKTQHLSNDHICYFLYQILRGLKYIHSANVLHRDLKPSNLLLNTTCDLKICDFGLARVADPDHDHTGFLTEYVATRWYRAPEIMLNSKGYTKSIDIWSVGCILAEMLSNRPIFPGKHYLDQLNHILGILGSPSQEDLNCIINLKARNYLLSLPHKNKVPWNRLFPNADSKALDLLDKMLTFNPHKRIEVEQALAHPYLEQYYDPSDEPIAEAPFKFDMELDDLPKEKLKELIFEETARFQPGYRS

The term IC50 denotes the point on the concentration scale where inhibition reaches its midpoint. Read a low IC50 as inhibition by little substance. On to `COc1ccc(S(=O)(=O)N2CCc3c(sc4ncnc(Nc5ccc(F)cc5OC)c34)C2)cc1`, for which the inhibition result in data set [1] and in [14] was “inactive” in each case. Also, the result in [2], in data set [11], in [13], in data set [20], in [24] and in data set [30] was Active. In addition, in [34], the outcome was Active. Besides, the viability at 5 µM in [3] is 35.9%; in data set [12], 42.9%. The Activity in data set [4] was 10.6%; in data set [5], “Non-Toxic”; in data set [6] it was 34.6%; in [7] it was “Dose-dependent effect”; in [8], “Dose-dependent effect”; in data set [9] it was 11.79%. Also, the Activity in [10] is reported as 3.52%; in data set [16], 4.64%; in data set [17], 8.5%; in [18], “Non-Toxic”; in data set [21], “Non-Toxic”; in data set [22] it was 7.88%. In addition, the Activity result in data set [23] is “Non-Toxic”; in [25], “Non-Toxic”; in [26], 37.44%; in data set [27], 17.94%; in data set [28], 49.87%; in [29], 10.61%. Besides, the Activity result in data set [31] is given as “Non-Toxic”; in [33], 18.18%. The molecule also displayed a concentration for half-maximal inhibition (IC50) in data set [15] of 0.65 µM. For the same molecule, the viability at 1 µM in [19] was determined as 36.6%; in data set [35] it was 68.9%. For the same molecule, the inhibition result in data set [32] was “Dose-dependent effect”.

As for `COc1ccc(S(=O)(=O)N2CCc3c(sc4ncnc(Nc5ccc(F)cc5Br)c34)C2)cc1`, the result in [2], in data set [11], in [13], in data set [20], in [24] and in data set [30] was Active. For the same molecule, in data set [34], the outcome was Active. In [15], the concentration for half-maximal inhibition (IC50) was 1 µM.

With `COc1ccc(S(=O)(=O)N2CCc3c(sc4ncnc(Nc5ccc(Br)cc5)c34)C2)cc1`, the result in data set [2], in [11], in [13], in data set [20], in data set [24] and in data set [30] was Active. In addition, the result in data set [34] was Active. Besides, the IC50 in data set [15] amounted to 1.07 µM.

For `COc1ccc(S(=O)(=O)N2CCc3c(sc4ncnc(Nc5ccc(Cl)cc5F)c34)C2)cc1`, the result in data set [2], in data set [11], in data set [13], in [20], in data set [24] and in data set [30] was Active. Moreover, the result in [34] was Active. This molecule displayed an IC50 in data set [15] of 1.15 µM.
